Only some compounds are listed: those with a hit (about 3% of all), similar ones and a draw of the others.
SENP8 block-1 = inhibitors of human SENP8 protease | Q96LD8 | purified SENP8, Z-RLRGG-aminoluciferin cleavage, luminescence | inhibition, % at 10 µM | actives 1.2% (n = 330,000) | AID 2540; in the data active means inhibition above about 50%
SENP7 block = SENP7 protease inhibition; Q9BQF6; recombinant SENP7, Z-RLRGG-aminoluciferin luminescence, 40 min; inhibition, % at 5 µM; actives 1.5% (n = 330,000);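 active means inhibition above about 50% at the single test dose, limit read from the data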;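 further: plate controls were DMSO with enzyme for no effect and no enzyme buffer wells for full effect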
SENP6 inh = blocks the human protease SENP6 | Q9GZR1 | Recombinant SENP6 catalytic domain, aminoluciferin luminescence | inhibition, % at 10 µM | actives 1.8% (n = 330,000);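 active means inhibition above about 50% at the single tested dose, limit read from the data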;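 further: plate controls were DMSO wells with enzyme for no effect and DMSO wells lacking enzyme for full effect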
Target sequence (Q9GZR1 628-1112 limits assumed): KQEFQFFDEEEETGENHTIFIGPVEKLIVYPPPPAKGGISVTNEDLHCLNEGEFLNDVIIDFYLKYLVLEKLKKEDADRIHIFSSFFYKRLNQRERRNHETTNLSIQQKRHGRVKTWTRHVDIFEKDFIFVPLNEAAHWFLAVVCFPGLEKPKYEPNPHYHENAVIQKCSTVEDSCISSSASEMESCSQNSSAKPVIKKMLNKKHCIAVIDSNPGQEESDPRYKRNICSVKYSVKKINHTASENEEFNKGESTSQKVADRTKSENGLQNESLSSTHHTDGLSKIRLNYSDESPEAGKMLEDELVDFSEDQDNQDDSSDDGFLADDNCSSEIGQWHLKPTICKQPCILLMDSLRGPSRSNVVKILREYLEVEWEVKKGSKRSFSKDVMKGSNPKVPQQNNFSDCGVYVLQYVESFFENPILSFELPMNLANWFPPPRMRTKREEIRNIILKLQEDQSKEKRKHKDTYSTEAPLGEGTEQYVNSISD
UBC13 polyUb = blocks human UBC13 polyubiquitin chain formation; P61088; TR-FRET; inhibition, % at 20 µM; actives 0.47% (n = 330,000); AID 485273; in the data active means inhibition above about 45%, passing the limit was not always enough; inconclusive means no clear call, values can overlap the other calls
Target sequence (P61088 whole entry, looked up): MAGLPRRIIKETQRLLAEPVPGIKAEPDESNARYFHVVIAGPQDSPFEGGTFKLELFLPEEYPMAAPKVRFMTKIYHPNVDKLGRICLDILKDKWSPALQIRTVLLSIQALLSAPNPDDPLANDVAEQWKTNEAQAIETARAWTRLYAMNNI
Apaf-1 inh = human Apaf-1 inhibition; O14727; reconstituted apoptosome caspase-3 activity, DEVD-Rh110 fluorescence; inhibition, % at 20 µM; actives 0.71% (n = 330,000); AID 489030; active means inhibition of at least 40% at 20 µM;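 further: plate controls were DMSO wells for no effect and DEVD-CHO caspase inhibitor wells for full effect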
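Assay system: Apoptosome proteins | Medium: pH 7.5 Hepes buffer with CHAPS, BSA, DTT | Also added: Cytochrome c and DEVD-Rh110 substrate | Times: 30 min plus 50 min, RT | Detection: Rhodamine 110 fluorescence at Ex 480/Em 540 nm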
SENP8 block-2 = blocks human SENP8 cleavage of Nedd8 substrate; recombinant SENP8, Nedd8 substrate fluorescence; inhibition, % at 20 µM; Q96LD8; actives 0.64% (n = 360,000); in the data active means inhibition mostly above about 40%, no sharp cut-off; inactive means mostly below about 27%
Numbers without * were called inactive; i = inactive; ? = inconclusive; . = not tested or not shown.

SMILES	SENP8 block-1	SENP7 block	SENP6 inh	UBC13 polyUb	Apaf-1 inh	SENP8 block-2
CC(=O)Nc1cccc(-c2csc(C(C)(NC(C)=O)c3ccccc3)n2)c1 (stereo not given)	.	.	.	.	.	7.2
COc1ccc(/C=C2/C(=O)N(Cc3ccccc3)N=C2C)cc1	-2.1	1.5	11.0	-4.3	13.7	17.8
COc1ccc(C2=Cc3ccccc3C(CC(=O)C3CC3)N2c2ccc(-c3cc(OC)c(OC)c(OC)c3)cc2)cc1 (stereo not given)	.	.	.	.	.	-373.8
CCC(C)Nc1ccc(NC(C)CC)cc1 (stereo not given)	-6.6	-0.1	-15.0	-11.1	42.7*	23.3
Cc1ccnc(NC(=O)/C=C/c2ccccc2[N+](=O)[O-])c1	69.3*	77.8*	38.8	-21.9	0.5	.
Cc1ccc2nc(-c3ccc(NC(=O)CCN4C(=O)c5ccccc5C4=O)cc3)sc2c1	50.6*	-3.7	74.0*	-18.7	-1.1	-377.2
O=c1/c(=C/c2ccccn2)sc2nc3ccccc3n12	79.0*	97.7*	84.2*	-1.5	7.5	-42.2
CCOC(=O)CSc1nc2ccccc2c(=O)n1C	5.4	4.3	7.7	5.4	4.8	28.4
COc1ccc(CNc2nc3ccccc3n2C(C)C)c(O)c1	-1.4	3.0	10.3	27.9	5.6	34.6
Cc1ccc([N+](=O)[O-])cc1N	-1.0	2.6	2.2	1.3	-3.3	15.8
COc1cc([N+](=O)[O-])cc(/C=N/NC(=O)c2ccc(C)nc2)c1O	57.6*	77.3*	75.5*	-102.2	9.1	27.4
Cc1oc(-c2ccccc2)cc1C(=O)Nc1cccc(C(=O)O)c1	-13.9	-3.4	-18.5	-4.6	-4.6	-6.7
CC1=NN(c2ccccc2)C(=O)C1N=Nc1ccccc1 (stereo not given)	-3.9	-1.5	-7.8	-18.9	6.7	31.9
O=C(NCc1cccc(F)c1)c1[nH]c(C(F)(F)F)nc1-c1ccccc1	.	.	.	.	.	21.7
Cc1cc(-n2c(C)cc(C(=O)COc3ccccc3[N+](=O)[O-])c2C)no1	-3.7	4.8	-8.0	2.7	-5.3	6.0
Cc1cccc2sc(NNC(=O)c3cc(=O)c4ccccc4o3)nc12	96.0*	88.7*	98.3*	-61.4	11.9	11.9
COc1cc(C#Cc2c(-c3cncn3C)n(C)c3ccc(-c4cnc(OC)nc4)cc23)cc(OC)c1	-21.3	-11.1	-13.6	7.4	42.1*	-437.9
CCOC(=O)C1CCN(C2=C(NS(=O)(=O)c3ccc(Cl)cc3)C(=O)c3ccccc3C2=O)CC1	14.6	10.7	21.8	-46.1	13.6	49.2*
Cc1cc(-c2ccc(N=Nc3c(S(=O)(=O)O)cc4cc(S(=O)(=O)O)cc(N)c4c3O)c(C)c2)ccc1N=Nc1c(S(=O)(=O)O)cc2cc(S(=O)(=O)O)cc(N)c2c1O	72.2*	41.4	26.2	-18.6	98.3*	.
COc1ccc(-c2noc(-c3ccc(Cl)cc3)n2)cc1	-13.7	19.7	-46.5	-4.1	0.8	.
CCN1CCN(CCCNC(=O)c2cc3c(s2)-c2ccccc2OC3)CC1	-3.8	13.3	0.6	24.0	5.0	-487.9
O=C(C[C@H]1C(=O)N(CCc2ccccc2)C[C@@H]1c1ccccc1)Nc1ccccc1	.	.	.	.	.	1.4
Cc1cc2nc(-c3cccnc3SCC(=O)NC3CC3)[nH]c2cc1C	81.5*	90.0*	87.8*	7.0	-2.5	.
CCn1c(=O)c2cc(C(=O)NCC(OC)OC)sc2c2ccccc21	7.9	2.3	11.0	21.0	9.3	-308.4
O=c1[nH][nH]c2c(N=Cc3ccccc3O)ccc(F)c12	.	.	.	.	.	47.2*
SMILES	SENP8 block-1	SENP7 block	SENP6 inh	UBC13 polyUb	Apaf-1 inh	SENP8 block-2
CCCOc1ncnc2c1[nH]c1ccc(OC)cc12	63.1*	80.9*	77.1*	10.9	-7.6	-396.4
NC(=S)NN=Cc1nccc2c(N)cccc12	.	.	.	.	.	62.0*
O=C(Nc1ccc(N=Nc2ccccc2)cc1)c1ccccc1Cl	-23.3	1.9	-2.5	-16.0	12.9	50.6*
COc1cc(C=NNc2ccc(S(=O)(=O)Nc3ccccc3C(=O)O)cc2[N+](=O)[O-])ccc1O	-16.0	-8.4	-0.1	-122.4	14.4	45.8*
CCOC(=O)C1CCCN(c2cc(NCCCO)c([N+](=O)[O-])c3nonc23)C1 (stereo not given)	3.3	17.8	30.2	-18.5	40.5*	.
S=C1Cc2ccccc2N1	.	.	.	.	.	44.6*
CSC1=C(C#N)C(c2ccccc2)C(C(C)=O)=C(C)N1 (stereo not given)	-3.7	0.8	4.5	1.9	-5.5	-17.5
Cc1cc2ccccn2c1C(=O)c1ccc(N/N=C/c2ccc(C(=O)O)cc2)c([N+](=O)[O-])c1	.	.	.	.	.	66.5*
COc1ccc(-n2nnc3c(SCC(=O)Nc4ccc5c(c4)OCCO5)ncnc32)cc1	15.9	19.5	53.8*	2.1	8.6	.
Nc1ncnc2c1ncn2[C@@H]1O[C@H](C(=O)NS(=O)(=O)c2ccccc2[N+](=O)[O-])[C@@H](O)[C@H]1O	.	.	.	.	.	10.1
COCCNC(=O)C1(C)CCCN(C(=O)c2ccc3c(c2)CCO3)C1 (stereo not given)	.	.	.	.	.	11.3
Cc1nn(C(C)(C)C)c(C)c1/C=N/OC(=O)Nc1ccc(Cl)c(Cl)c1	42.7	44.0	59.2*	1.9	0.4	16.3
COc1ccccc1-c1cnc(C(O)c2ccc(C)cc2)[nH]1 (stereo not given)	.	.	.	.	.	-23.8
O=C(O/N=C1\CCCc2ccccc21)C1CC1	-0.4	2.1	8.2	-2.4	-29.0	21.0
CC(=NNc1ccc([N+](=O)[O-])cn1)c1ccc(N)cc1	.	.	.	.	.	58.1*
C#CCOCCOCCOCCNc1nc(N2CCN(C(=O)CCCCCCCCCCNC(=O)[C@H](CCC(=O)O)n3cc(CCCCCN)nn3)CC2)nc(N2CCN(C(=O)CCCCCCCCCCNC(=O)[C@@H]([C@H](C)O)n3cc(C)nn3)CC2)n1	-2.0	6.7	-13.2	41.1	50.9*	9.0
CC(=O)NCCCNC(=S)NCCCN(Cc1ccc(Cl)cc1)c1ccc(Br)cn1	.	.	.	.	.	11.0
O=C(NC(c1ccc(-c2ccccc2)cc1)c1cnccn1)C1CCN(CCOc2ccc(F)cc2)CC1 (stereo not given)	.	.	.	.	.	-1.0
O=C1c2ccccc2C(=O)c2c1cccc2N1CCOCC1	5.6	5.2	13.6	-215.2	10.7	42.6*
CCc1ccccc1N1CSC2=C(C#N)C(c3cc(OC)c(OC)cc3OC)CC(=O)N2C1 (stereo not given)	0.6	-2.5	16.2	-39.1	43.4*	-7.9
COc1cc(OC)cc(C2=Cc3ccccc3C(CC(=O)c3ccco3)N2c2ccc(-c3ccc(C(N)=O)cc3)cc2)c1 (stereo not given)	.	.	.	.	.	-281.8
Cc1ccc(F)cc1C(=O)N1CCOCC1c1cc(C(=O)NCc2ccccc2)no1 (stereo not given)	.	.	.	.	.	22.3
O=c1c2ccccc2nnn1CSc1ccc2ccccc2n1	5.4	9.2	-1.5	2.5	1.9	21.2
CC(C)(C)S(=O)N1Cc2cc(C(=O)N[C@@H]3CCN(Cc4ccccc4)C3)nc(-c3cccc(-c4cc5ccccc5o4)c3)c2[C@@H]1CCO (stereo not given in full)	.	.	.	.	.	-73.3
O=C1CCCC/C1=C\Nc1ccc(C(=O)O)c(O)c1	36.0	21.5	61.8*	5.6	-16.2	-7.2
